Assay results published in the EternaBench riboswitch data.

Test system: MS2 coat protein
Assay: apparent Kd, MS2 coat protein; higher = weaker binding; RNA-MaP array; FMN 200 µM where present
How it was run: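 SNAP-549-labelled MS2 coat protein, doubled from 0.7 or 1.5 nM to 3 µM, was titrated over designs transcribed by stalled E. coli RNA polymerase on Illumina sequencing-chip clusters. Titrations were run without and then with constant ligand in 100 mM Tris-HCl pH 7.5, 80 mM KCl, 4 mM MgCl2, BSA, DTT, yeast tRNA and Tween-20. The apparent Kd is the median of filtered per-cluster fits to green signal normalised to red-channel RNA signal and control-cluster median Fmax.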

[1] = designed as: ON switch for flavin mononucleotide, no ligand
[2] = ligand present: flavin mononucleotide, designed as: ON switch for flavin mononucleotide
[3] = ligand present: flavin mononucleotide, designed as: OFF switch for flavin mononucleotide
[4] = designed as: OFF switch for flavin mononucleotide, no ligand

Sequence: GACAUACAUGAGGAUCACCCAUGUUCAGAAGGGCAAGGAUAUGUGUGGAAACCAUACUAUACAGAAGGUGUCUGUC
- apparent Kd [1]: 34.7 nM
- apparent Kd [2]: 20.3 nM

Sequence: GGGACCUACGAGAAGGGCUACAUGAGGAUCACCCAUGUAAAUCUUCGGGUGGCAGGAUAUCGGCGGCUACAGGAGGGCCAGGUC
- apparent Kd [3]: 38.3 nM

Sequence: UAGAAGUCAGGAUAUCCUGCUCGUCACUUGCGUGAUGAGUAGGAGAAGGGACAUGAGGAUCACCCAUGUAAAGU
- apparent Kd [4]: 56.5 nM
- apparent Kd [3]: 63.9 nM

Sequence: UGCCUUAGAGGAUAUACAUUGAAUUUGAUUCAUGUAAAACUACAUGAGGAUCACCCAUGUAGAAGGCUAGGGCU
- apparent Kd [4]: 19.1 nM
- apparent Kd [3]: 37.1 nM

Sequence: AAACAUGUCCGAGGAUAUCUGGAAACAUUUCCAAGAGAAGGCGGACAUGAGGAUCACCCAUGUCUCUCCUCAUCACAUCCAAGU
- apparent Kd [4]: 9.27 nM
- apparent Kd [3]: 79.3 nM

Sequence: CCGUUACAUGAGGAUCACCCAUGUGAGGAUAUCGAUGUGACUAGCAGCGUGCGGGACUCGAGAAGGCACUUGGC
- apparent Kd [4]: 57.8 nM
- apparent Kd [3]: 41.5 nM

Sequence: UUUUUUGUUGUGAGGAUAUCGUAUUUUUUUUGUUACGAGAAGGCACAUGAGGAUCACCCAUGUUUUUUGAUGUU
- apparent Kd [4]: 24.8 nM
- apparent Kd [3]: 56.7 nM

Sequence: CUUUUGUGAGGAUAUUAGUAGUAAAAAAAUAAAAUUACUACUGAGAAGGCACAUGAGGAUCACCCAUGUUCCUC
- apparent Kd [4]: 31.4 nM
- apparent Kd [3]: 213 nM

Sequence: UUUUAACAUGAGGAUCACCCAUGUGAGGAUAUCGAAAUUUAUAUUAAUAUUAUUAUUUCGAGAAGGCACAUUUU
- apparent Kd [4]: 136 nM
- apparent Kd [3]: 137 nM

Sequence: GGCGAACGGGCUUACAUGAGGAUCACCCAUGUAGACUCAUGGUAGGAUAUGCUGUACUUUGUACAGCAGAAGGGCCGGUGAGCU
- apparent Kd [1]: 65.8 nM
- apparent Kd [2]: 38.7 nM

Sequence: AAUAUAAGAGCUGGUAAAUAAAUCACAUGAGGAUCACCCAUGUAGGAUAUCAGCACGAUAAGUGCUGAGAAGGACAUCCAGCUC
- apparent Kd [4]: 13.4 nM
- apparent Kd [3]: 14.6 nM

Sequence: GCCUUAUCUGUCAGGAUAUACAAUUUUUUUUUUUUGUAGAAGGGACAUGAGGAUCACCCAUGUACAUUACAUUG
- apparent Kd [4]: 34 nM
- apparent Kd [3]: 57.9 nM

Sequence: GUAGCAUACCGAGGAUAUUCCCGGAAACGGAAAACAUGAGGAUCACCCAUGUGGCGAAAGCCUUGGGAGAAGGCGGAAUGCUAC
- apparent Kd [1]: 25.4 nM
- apparent Kd [2]: 19.4 nM

Sequence: GUGUACAGAGGAUAUAUAUGAGCUAGGAAACUAGCAAGAUCACAUGAGGAUCACCCAUGUAGAAGGCUGUACAC
- apparent Kd [4]: 114 nM
- apparent Kd [3]: 1210 nM

Sequence: AGCAUGUGAGGAUAUGUGACCCUCAUCCGAAGGACGAGGGAAUAGAAGGCACAUGAGGAUCACCCAUGUGAUGA
- apparent Kd [4]: 46.2 nM
- apparent Kd [3]: 188 nM

Sequence: CUAAAUCAUGUAGGAUAUGCGUGGCGAAGCUAUGCAGAAGGACAUGAGGAUCACCCAUGUCUUUCUGUCUGCGUACAGACGGAA
- apparent Kd [4]: 23.5 nM
- apparent Kd [3]: 135 nM

Sequence: UACAGACAUGAGGAUCACCCAUGUGAGGAUAUCCAUAACGAUAUUACAAGUAUGACAGGGAGAAGGCACAGCAA
- apparent Kd [4]: 41.3 nM
- apparent Kd [3]: 52 nM

Sequence: AUACACUUAGUGAGGAUAUCGUUUUCUUUACGGAUCGAGAAGGCACAUGAGGAUCACCCAUGUUUGACGUGAAU
- apparent Kd [4]: 21.4 nM
- apparent Kd [3]: 68.9 nM

Sequence: CGUUCACAUGAGGAUCACCCAUGUCAGAUUUGGUCAGGAUAUGGUCUGCUUCCGCUAUUGCCAGAAGGGACUUUUG
- apparent Kd [1]: 28.9 nM
- apparent Kd [2]: 22.7 nM

Sequence: AAGAAGUCAGGAUAUGCAUGGCGGGACUUGCGUCGUGGCGUGCAGAAGGGACAUGAGGAUCACCCAUGUAAAGC
- apparent Kd [4]: 49.8 nM
- apparent Kd [3]: 42.4 nM

Sequence: UACAUGUGAGGAUAUUAGAUCGCUAACUGGCGGGAGCGAUCUGAGAAGGCACAUGAGGAUCACCCAUGUGUCGU
- apparent Kd [4]: 16.9 nM
- apparent Kd [3]: 40.2 nM

Sequence: CGAUAGGACAGAGGAUAUACACAUGAGGAUCACCCAUGUAAUUACAAUUCUUAAGAUUCAAACAUGUAGAAGGCUGUCCUAUCG
- apparent Kd [4]: 35.9 nM
- apparent Kd [3]: 13.1 nM

Sequence: UGUCGGAGCAGAGGAUAUUACAUGAGGAUCACCCAUGUAUGAACCAAUAGCUGGAAACCGCAAUGUAAGAAGGCUGCUCCGACA
- apparent Kd [4]: 104 nM
- apparent Kd [3]: 374 nM

Sequence: GGGAGACAUGAGGAUCACCCAUGUGAAAACGUGUGAGGAUAUCAAUGGAAACCAUACUGUUGAGAAGGCACUUGUC
- apparent Kd [1]: 118 nM
- apparent Kd [2]: 41.2 nM

Sequence: UGUAAAUUAUUAAGUAAUUAGGCGAAGGAUAUAUAACAUGAGGAUCACCCAUGUACUAAAUUGAAGUAGAAGGUUGAACAUUUC
- apparent Kd [1]: 14.5 nM
- apparent Kd [2]: 12.9 nM

Sequence: AUAGAAGACUAGAAGGAGGUUUAAUAAUAUUGUCGAGGUAUUGUUGAAUUUAGGAUAUGGGACAUGAGGAUCACCCAUGUUUUG
- apparent Kd [1]: 24 nM
- apparent Kd [2]: 16.2 nM

Sequence: CUUUUGUGAGGAUAUUCGUAGUAGGGUCAUGGCAUUAUUAUGAAGAAGGCACAUGAGGAUCACCCAUGUACCUU
- apparent Kd [4]: 17.3 nM
- apparent Kd [3]: 34.6 nM

Sequence: AUCAGCUCGACAGGAUAUACGUCACUGCGUCAGCAGUGUGGUAAGAUCACAUGAGGAUCACCCAUGUAGAAGGGACGAGCUGAU
- apparent Kd [4]: 12.1 nM
- apparent Kd [3]: 56.2 nM

Sequence: CAGGUAGACUGAGGAUAUACAAUAAGACCUAGUCUAUCUAGGUCACUCACAUGAGGAUCACCCAUGUAGAAGGCAGUCUGCCUG
- apparent Kd [4]: 21.8 nM
- apparent Kd [3]: 79.7 nM

Sequence: UAUAUAUAGUAAGGAUAUGUAAUUAUUUUAUAAACAGAAGGUACUGACAUGAGGAUCACCCAUGUUUUAGUGUGGGCAUGUAGA
- apparent Kd [4]: 87.7 nM
- apparent Kd [3]: 139 nM

Sequence: AAUUUAAUACAUGAGGAUCACCCAUGUAAAUUAAUUAAGAUCAAGGAUAUCAGCUCGAAUAGAGCUGAGAAGGUGAUCACAUGU
- apparent Kd [1]: 351 nM
- apparent Kd [2]: 86.5 nM

Sequence: CUUUUGUGAGGAUAUCAGUAGUAUAUAAAUAAAAUUACUACUGAGAAGGCACAUGAGGAUCACCCAUGUUCCUC
- apparent Kd [4]: 39.2 nM
- apparent Kd [3]: 164 nM

Sequence: GGAUGACAAAGUCAUCCAAUUCGAACAUGAGGAUCACCCAUGUAGGAUAUGCUACUCAAAGAGUAGCAGAAGGACAUGUGCCUU
- apparent Kd [4]: 31.7 nM
- apparent Kd [3]: 173 nM

Sequence: GGAAAUCAUGUAGGAUAUGCAUGGCGAAGCUACGCAGAAGGACAUGAGGAUCACCCAUGUUCUAGCUACCGAGUUCGGUGGCAA
- apparent Kd [4]: 21.6 nM
- apparent Kd [3]: 114 nM

Sequence: UUGGACGUCGUAGGAUAUGUAGGAUAUUCCUACAUGAGGAUCACCCAUGUUGACAUGGAAGAAGGAUAGAAGGACGAUGUCCAU
- apparent Kd [1]: 624 nM
- apparent Kd [2]: 81.5 nM

Sequence: ACAUGAGGAUCACCCAUGUUGAAUUAGGAUAUUUGACUGCACAUGAGGUUCACCCAUGUUCAACCGGAGAAGGGAUUAAUAAUU
- apparent Kd [1]: 82.5 nM
- apparent Kd [2]: 83.6 nM

Sequence: UGGUACUAGGGAGGAUAUGGGAUGAUACAUGAGGAUCACCCAUGUUUAAGAAUGCCGAGAGGCAACUAGAAGGCCCUAGUACCU
- apparent Kd [1]: 448 nM
- apparent Kd [2]: 174 nM

Sequence: UCAUGGUAGCAGGAUAUGCUUGUUUUUUUUUUUGCAGAAGGGCUUACAUGAGGAUCACCCAUGUGAGAGGUCUA
- apparent Kd [4]: 14.5 nM
- apparent Kd [3]: 21.6 nM

Sequence: AAAACACAUGAGGAUCACCCAUGUAUCUGGACCAUAGGAUAUCCGCGCCCAAUAAGGUGUGGAGAAGGGUGAGCCC
- apparent Kd [1]: 158 nM
- apparent Kd [2]: 181 nM

Sequence: CGGGAUCCGAAGGGCGAAAGCCCACAUGAGGAUCACCCAUGUAGAAGGCGGGCCGCAACGCGGCCCGAGGAUAUACAGGAUCCA
- apparent Kd [4]: 17.9 nM
- apparent Kd [3]: 37 nM

Sequence: AGGAAACAUGAGGAUCACCCAUGUAAAAGGUGGGUAGGAUAUGCGAAAAGAAAAAGAAAAGCAGAAGGGCCAAGAA
- apparent Kd [1]: 101 nM
- apparent Kd [2]: 47.4 nM

Sequence: UGCUACGUUUCGUAGCAGUGUCAUCGAGAAGGCCCUGACAUGAGGAUCACCCAUGUUGUUACAUGGGAGGAUAUCGAUGAUACU
- apparent Kd [1]: 12.4 nM
- apparent Kd [2]: 5.09 nM

Sequence: CAGCGGAGCCUAGGAUAUGCGACAUGAGGAUCACCCAUGUACGCCAAAACGUCACCAUGGGUCUCGCAGAAGGAGGAAACACUG
- apparent Kd [4]: 54.7 nM
- apparent Kd [3]: 24.3 nM

Sequence: AGCGUACAAGCUGACAUGAGGAUCACCCAUGUGGUCUCAUGCGAGGAUAUCGGGAAGGAGGAUUCCGAGAAGGUGCGGUGAGCC
- apparent Kd [1]: 275 nM
- apparent Kd [2]: 44.9 nM

Sequence: CUGAUGUGAGGAUAUCAACGCCAUGUCUUUGACAUGGCGCAUGAGAAGGCACAUGAGGAUCACCCAUGUUCUUC
- apparent Kd [4]: 36 nM
- apparent Kd [3]: 640 nM

Sequence: ACAGUCACAGUAACCUGUGGCCGUGAGGAUAUAUAUGGCUCGGAGCGGACAUGAGGAUCACCCAUGUAGAAGGCACGAACUAAA
- apparent Kd [4]: 6.21 nM
- apparent Kd [3]: 7.09 nM

Sequence: CUGCUUCGCUAAGGAUAUCACAUUGUCGAUCUGCGUGCAGCCUCCUGACAUGAGGAUCACCCAUGUGAGAAGGUAGACGACGUG
- apparent Kd [4]: 19.4 nM
- apparent Kd [3]: 22.5 nM

Sequence: UGGUACUAGGGAGGAUAUGGGAAGAUACAUGAGGAUCACCCAUGUUUAAGAAUGCCGAGAGGGAACUAGAAGGCCCUAGUACCU
- apparent Kd [2]: 14.5 nM

Sequence: UUUCCGCGAGGAUAUGCGGGUUGUGCUUUUCAUUUCUUACAACAUGAGGAUCACCCAUGUAGAAGGUGCUUCUU
- apparent Kd [4]: 174 nM
- apparent Kd [3]: 156 nM
